The structures appear in SMILES notation. Calls of active or inactive are those of the source. No cut-off for these calls is given here.

A short description of experiment [1]: In vitro binding affinity towards atrionatriuretic peptide receptor (ANP) using [125I]rANP as radioligand in bovine adrenal zonal glomerulosa membranes.
The species entered for experiment [2] is Rattus norvegicus. The experiment is described as follows: ACTH-stimulated aldosterone synthesis was determined in rat adrenal glomerulosa cell suspension (control = 8.5+/-0.9). The class given is functional.
The species named for experiment [3] is Rattus norvegicus. The experiment is described as follows: Inhibition of aldosterone synthesis was determined in rat adrenal glomerulosa per 2 hours at 3 uM concentration, in the absence of rANP (control = 1+/-0.1). The class given is functional.
The species named for experiment [4] is Rattus norvegicus. The experiment is described as follows: Concentration for rANP inhibition of aldosterone synthesis was determined in rat adrenal glomerulosa. The class given is functional. An outline of the steps: (§1)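 Collagenase-dispersed male Sprague-Dawley rat adrenal glomerulosa cells were used at about 30,000 cells/mL in M199 with KCl 3.5 mM and BSA 2 mg/mL. They were incubated 2 h at 37 °C with ACTH 1 nM and rANP 10⁻¹⁰–10⁻⁸ M, plus compound or water vehicle. Aldosterone was measured by RIA. The EC50 came from a four-parameter logistic fit, compared by Student's t test, 10 experiments.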

Experiment [5] can be described thus: Percent increase in [125I]rANP binding at 20 uM concentration in bovine zona glomerulosa membranes. It is filed as cell membranes.
Experiment [6] in a line: In vitro binding affinity towards Atrionatriuretic peptide receptor (ANP) using [125I]rANP as radioligand in bovine adrenal zonal glomerulosa membranes.
The nature of experiment [7]: In vitro binding affinity towards atrionatriuretic peptide receptor (ANP) using [125I]rANP as radioligand in bovine adrenal zonal glomerulosa membranes; Not active at 20 uM.
For experiment [8], the species on record is Rattus norvegicus. The experiment is described as follows: Inhibition of ACTH (1 nM)-stimulated aldosterone synthesis was determined in rat adrenal glomerulosa (control = 17.4+/-2.5). It is filed as functional.
For experiment [9], the species on record is Rattus norvegicus. The experiment is described as follows: Inhibition of aldosterone synthesis was determined in rat adrenal glomerulosa per 2 hours at 10 uM concentration, in the absence of rANP (control = 1.8+/-0.5). It is filed as functional.
For experiment [10], the species on record is Rattus norvegicus. The experiment is described as follows: Concentration for rANP inhibition of aldosterone synthesis was determined n rat adrenal glomerulosa. It is filed as functional. In outline: as §1

As to `CCN(CC)c1nc(NCC/N=C(\N)NC)c2ccccc2n1`, the SC50 in [1] came to 4.5 µM.

With `CC/N=C(/N)NCCNc1nc(N(CC)CC)nc2ccccc12`, the SC50 in [1] turned out to be 7.4 µM.

As to `O=C(c1ccco1)N1CCN(c2nc(N3CCCC3)c3ccccc3n2)CC1`, the SC50 in experiment [1] amounted to 7 µM.

`CCN(CC)c1nc(NCCCN=C(N)N)c2ccccc2n1` came in with an SC50 in experiment [1] of 1.8 µM. Further, the Concentration in the experiment filed under Rattus norvegicus [2] was found to be 7.7 ng/mL; in the experiment filed under Rattus norvegicus [3], 0.9 ng/mL. Also, in the experiment filed under Rattus norvegicus [4], the midpoint of the response, the EC50, lay at 0.12 nM.

In the case of `CCN(CC)c1nc(NCC/N=C(/NC)NC#N)c2ccccc2n1`, the Increase in experiment [5] was 25%.

For `COc1cc2nc(N3CCN(C(=O)c4ccco4)CC3)nc(N)c2cc1OC`, in [6], the SC50 was 25 µM.

For the molecule `CCN(CC)c1nc(OC)c2ccccc2n1`, the SC50 result in experiment [7] was “inactive”. Further, the Concentration in the experiment listed under Rattus norvegicus [8] is 17.8 ng/mL; in the experiment listed under Rattus norvegicus [9], 1.4 ng/mL. Further, the EC50 (as a rule, the concentration that produces a half-maximal response) in the experiment listed under Rattus norvegicus [10] amounted to 0.18 nM.

On to `CN(CCCN=C(N)N)c1nc(N2CCCC2)c2ccccc2n1`, for which, in experiment [1], the SC50 came to 1.5 µM.

As to `CCN(CC)c1nc(NCCN=C(N)N)c2ccccc2n1`, in experiment [1], the SC50 turned out to be 2.4 µM.

As to `CC/N=C(/NC#N)NCCNc1nc(N(CC)CC)nc2ccccc12`, the Increase in experiment [5] amounted to 12%.

For the molecule `CN(CCCNC(=O)c1ccco1)c1nc(N2CCCC2)c2ccccc2n1`, the SC50 in experiment [1] was determined as 5.6 µM.

`c1ccc2c(N3CCCC3)nc(N3CCNCC3)nc2c1` had an SC50 in [1] of 4.2 µM.

`CCN(CC)c1nc(NCCCCN=C(N)N)c2ccccc2n1`: the SC50 in experiment [1] amounted to 2.2 µM.

For the origin of these results see ChEMBL document CHEMBL1124954, “Atrial natriuretic peptide receptor modulators: effects of disubstituted quinazolines on receptor binding and in vitro biological activity” (J Med Chem, 1990).
